Assay [1] concerns Candida albicans. Put plainly: Upregulation of orf19.4907 gene expression in Candida albicans SC5314 at 3 uM after 45 mins by microarray method relative to control. The class given is functional. An outline of the steps:
(§1)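 Log-phase cultures in liquid YEPD were exposed to 3 µM compound (final) for 15 or 45 min, with untreated controls sampled at the same times, in three biological replicates. Total RNA was extracted by glass-bead/phenol-chloroform disruption and integrity-checked. One-color Cy3-labelled cRNA (600 ng) was hybridized for 17 h at 65 °C to 8 × 15K arrays, and fold change was taken versus control.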

The next assay has as its system Candida tropicalis. Put plainly: Fungicidal activity against Candida tropicalis 86E assessed as reduction in CFU at 20 uM measured at 24 hrs by time kill assay relative to control. The class given is functional. The essentials:
(§2)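 EUCAST broth microdilution at 37 °C. From wells at MIC, 2×, 4× and 8× MIC, 10 µL aliquots were taken, serially 10-fold diluted in saline and plated on Sabouraud dextrose agar. Plates were incubated at 37 °C for 24/48 h, and 48 h for Cryptococcus and Geotrichum. Done in duplicate, detection limit 10 CFU/mL. A drop of at least 3 Log10 CFU/mL from the initial inoculum in 24 h counts as fungicidal; a smaller drop counts as fungistatic.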

Assay [2] relates to Candida albicans. Put plainly: Antifungal activity against Candida albicans 15T measured at 48 hrs by broth dilution assay. The class given is functional. An outline of the steps:
(§3)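 EUCAST broth microdilution, including the update for non-fermenting yeasts (Cryptococcus, Geotrichum), on clinical and reference yeast isolates. Incubated at 37 °C and read at 24, 48 and 72 h. MIC taken as the lowest concentration with no visible growth. For Cryptococcus and Geotrichum, MICs were read only once growth was visible in the control row.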
Background: Broth dilution looks for growth in wells or tubes with falling amounts of substance.

The subject of assay [3] is Cryptococcus neoformans. Put plainly: Antifungal activity against Cryptococcus neoformans up to 96 hrs by broth dilution assay. The class given is functional, organism-based.
Assay [4] concerns Candida parapsilosis. Put plainly: Antifungal activity against Candida parapsilosis ATCC 34136 measured at 24 hrs by broth dilution assay. The class given is functional. The settings on record: Lodderomyces parapsilosis, ATCC 34136, 24 h. The essentials: as §3
Assay [5] relates to Candida albicans. Put plainly: Antifungal activity against Candida albicans isolate DSY448 harboring CDR1 deletion mutant at 10 uM by serial dilution assay. It is filed as functional, organism-based. The essentials: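 Spot dilution assay: C. albicans cells 10-fold serially diluted from 2 × 10^7 cells/mL, with 5 µL of each dilution spotted onto YEPD agar plates containing the drug.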

Assay [6] relates to Candida albicans. Put plainly: Upregulation of CDR1 gene expression in Candida albicans SC5314 at 3 uM after 45 mins by microarray method relative to control. The class given is functional. The essentials: (§4)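 Log-phase C. albicans SC5314 in liquid YEPD exposed to 3 µM final for 15 or 45 min; untreated controls taken at the same time points. Three biological replicates. RNA extracted by glass-bead/phenol-chloroform method and integrity checked. One-color Cy3-labeled cRNA (600 ng) hybridized 17 h at 65 °C to 8 × 15K arrays. Expression expressed as fold change versus control.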

For assay [7], the system named is Candida albicans. Put plainly: Antifungal activity against Candida albicans 15T measured at 24 hrs by broth dilution assay. It is filed as functional. An outline of the steps:
as §3

Assay [8] relates to Candida albicans. Put plainly: Upregulation of ERG2 gene expression in Candida albicans SC5314 at 3 uM after 15 mins by microarray method relative to control. It is filed as functional. The essentials: as §4
The test system of assay [9] is Candida albicans. Put plainly: Upregulation of FCR1 gene expression in Candida albicans SC5314 at 3 uM after 45 mins by microarray method relative to control. The class given is functional. An outline of the steps:
as §4

The subject of assay [10] is Candida albicans. Put plainly: Upregulation of IFU5 gene expression in Candida albicans SC5314 at 3 uM after 45 mins by microarray method relative to control. It is filed as functional. An outline of the steps:
as §4

Assay [11] deals with Candida parapsilosis. Put plainly: Antifungal activity against Candida parapsilosis ATCC 34136 measured at 72 hrs by broth dilution assay. The class given is functional. The settings on record: Lodderomyces parapsilosis, ATCC 34136, 72 h. An outline of the steps:
as §3

The test system of assay [12] is Candida albicans. Put plainly: Upregulation of orf19.2726 gene expression in Candida albicans SC5314 at 3 uM after 15 mins by microarray method relative to control. It is filed as functional. An outline of the steps:
as §1

Assay [13] concerns Candida albicans. Put plainly: Upregulation of orf19.6873.1 gene expression in Candida albicans SC5314 at 3 uM after 15 mins by microarray method relative to control. It is filed as functional. The essentials:
as §1

Assay [14] concerns Cryptococcus neoformans. Put plainly: Antifungal activity against Cryptococcus neoformans measured at 48 hrs by broth dilution assay. It is filed as functional, organism-based. The essentials:
as §3

Assay [15] concerns Candida parapsilosis. Put plainly: Fungistatic activity against Candida parapsilosis 81E at 20 uM after 24 to 48 hrs by time kill assay. The class given is functional, organism-based. The essentials: as §2
Assay [16] concerns Candida albicans. Put plainly: Antifungal activity against Candida albicans 53T measured at 24 hrs by broth dilution assay. It is filed as functional. The essentials: as §3
Assay [17] has as its system Candida albicans. Put plainly: Upregulation of LCB4 gene expression in Candida albicans SC5314 at 3 uM after 45 mins by microarray method relative to control. It is filed as functional. The essentials:
as §4

The test system of assay [18] is Candida albicans. Put plainly: Antifungal activity against Candida albicans 4T measured at 48 hrs by broth dilution assay. It is filed as functional. The essentials:
as §3

The subject of assay [19] is Candida albicans. Put plainly: Upregulation of CDR1 gene expression in Candida albicans SC5314 at 3 uM after 15 mins by microarray method relative to control. The class given is functional. The essentials: as §4
Another assay has as its system Magnusiomyces capitatus. Put plainly: Fungicidal activity against Geotrichum capitatum at 40 uM measured at 48 hrs by time kill assay. The class given is functional. The essentials: as §2
For the next assay, the system named is Pichia kudriavzevii. Put plainly: Antifungal activity against Candida krusei ATCC 14243 measured at 72 hrs by broth dilution assay. The settings on record: ATCC 14243, 72 h. The class given is functional. An outline of the steps: as §3

In brackets after ≈: the same amount, converted by molar mass. Activity calls are given as the source filed them.

In the case of `C/C=C/CNC(=N)NCCCCCCCCN1CCCCCCCCNC(=N)NC1=O`, the “fold change (FC)” value is reported as 5.3 with Candida albicans [1]; 3.75 in the assay with Candida albicans [6]; 2.61 with Candida albicans [8]; 5.88 with Candida albicans [9]; 2.58 in the assay with Candida albicans [10]; 5.86 with Candida albicans [12]. In addition, the “fold change (FC)” value was determined as 2.16 with Candida albicans [13], 3.69 with Candida albicans [17] and 3.07 in the assay on Candida albicans [19]. The inhibition (in general, the share of the control response that was lost under treatment) at 20 µM with Candida tropicalis turned out to be 99.9%. In addition, the MIC – broadly, the smallest concentration in the dilution series that meets the test's criterion for growth inhibition – against Candida albicans [2] was 5 µM (≈ 2.18 µg/mL); in the assay on Candida parapsilosis [4], 10 µM (≈ 4.36 µg/mL); against Candida albicans [7] it was 5 µM (≈ 2.18 µg/mL); against Candida parapsilosis [11] it was 80 µM (≈ 34.9 µg/mL); with Candida albicans [16], 5 µM (≈ 2.18 µg/mL); against Candida albicans [18], 5 µM (≈ 2.18 µg/mL). In the assay with Pichia kudriavzevii, this molecule gave a minimal inhibitory concentration (MIC) of 80 µM (≈ 34.9 µg/mL). Moreover, the outcome in the assay with Cryptococcus neoformans [3], with Cryptococcus neoformans [14], with Candida parapsilosis [15] and with Magnusiomyces capitatus was Active. For the same molecule, the outcome with Candida albicans [5] was inactive.

The record behind these values is ChEMBL document CHEMBL3808283, “Biological Characterization and in Vivo Assessment of the Activity of a New Synthetic Macrocyclic Antifungal Compound” (J Med Chem, 2016).
